Assay results as given in ChEMBL document CHEMBL3627702, “Navigating CYP1A Induction and Arylhydrocarbon Receptor Agonism in Drug Discovery. A Case History with S1P1 Agonists” (J Med Chem, 2015).

Legend:
CYP1A1 [1] = test: Induction of CYP1A1 mRNA expression in Sprague-Dawley rat hepatic microsomes at 19 mg/kg, po QD for 4 days relative to control; assay type: ADME, organism-based, Liver; settings: read-out: FC
In short: (§1)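 Male CD rats (226–325 g, n = 3) were dosed by oral gavage once daily for 4 days as a 1% w/v aqueous methylcellulose suspension (3–6 mg/mL, 5 mL/kg). At the end of the study, a left lateral liver lobe section was placed in RNALater and homogenised in TRIzol. RNA was purified, DNase-treated and converted to cDNA, and Cyp1a1 was read on low-density TaqMan arrays.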

[2] = Cmax in Sprague-Dawley rat at 19 mg/kg, po QD measured on day 1; assay type: ADME, organism-based; design: dose 19 mg/kg, route oral; settings: in vivo
In short: (§2)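 Male CD rats (226−325 g), n = 3, given the compound once daily by oral gavage for 4 days. Vehicle was 1% (w/v) methylcellulose aq suspension at 3−6 mg/mL, dosed at 5 mL/kg (target 15−30 mg/kg). Tail vein blood was taken on days 1 and 4 up to 24 h postdose. Blood was diluted 1:1 with water, extracted by acetonitrile protein precipitation and analysed by LC−MS/MS against calibration standards in diluted blood.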

CYP1A2 [3] = test: Induction of CYP1A2 mRNA expression in Sprague-Dawley rat hepatic microsomes at 19 mg/kg, po QD for 4 days relative to control; assay type: ADME, organism-based, Liver; settings: read-out: FC
Rattus norvegicus [4] = test: Dose normalized AUC in Sprague-Dawley rat at 19 mg/kg, po QD measured on day 4; assay type: ADME, organism-based; settings: in vivo; in short: as §2
Rattus norvegicus [5] = test: Dose normalized AUC in Sprague-Dawley rat at 19 mg/kg, po QD measured on day 1; assay type: ADME, organism-based; settings: in vivo; in short: as §2
[6] = Cmax in Sprague-Dawley rat at 19 mg/kg, po QD measured on day 4; assay type: ADME, organism-based; design: dose 19 mg/kg, route oral; settings: in vivo; in short: as §2
[7] = AUC in Sprague-Dawley rat at 19 mg/kg, po QD measured on day 1; assay type: ADME, organism-based; settings: in vivo; in short: as §2
[8] = Lipophilicity, log D of the compound at pH 7.4; assay type: physicochemical; settings: buffer
[9] = AUC in Sprague-Dawley rat at 19 mg/kg, po QD measured on day 4; assay type: ADME, organism-based; settings: in vivo; in short: as §2
[10] = Dissociation constant, pKa of the compound; assay type: physicochemical
CYP1A2 [11] = test: Induction of CYP1A2 mRNA expression in Sprague-Dawley rat hepatic microsomes at 30 mg/kg, po QD for 4 days relative to control; assay type: ADME, organism-based, Liver; settings: read-out: FC
Rattus norvegicus [12] = test: Dose normalized AUC in Sprague-Dawley rat at 30 mg/kg, po QD measured on day 1; assay type: ADME, organism-based; settings: in vivo; in short: as §2
Rattus norvegicus [13] = test: Dose normalized AUC in Sprague-Dawley rat at 30 mg/kg, po QD measured on day 4; assay type: ADME, organism-based; settings: in vivo; in short: as §2
[14] = AUC in Sprague-Dawley rat at 30 mg/kg, po QD measured on day 1; assay type: ADME, organism-based; settings: in vivo; in short: as §2
CYP1A1 [15] = test: Induction of CYP1A1 mRNA expression in Sprague-Dawley rat hepatic microsomes at 30 mg/kg, po QD for 4 days relative to control; assay type: ADME, organism-based, Liver; settings: read-out: FC; in short: as §1
[16] = AUC in Sprague-Dawley rat at 30 mg/kg, po QD measured on day 4; assay type: ADME, organism-based; settings: in vivo; in short: as §2
[17] = Cmax in Sprague-Dawley rat at 30 mg/kg, po QD measured on day 1; assay type: ADME, organism-based; design: dose 30 mg/kg, route oral; settings: in vivo; in short: as §2
[18] = Cmax in Sprague-Dawley rat at 30 mg/kg, po QD measured on day 4; assay type: ADME, organism-based; design: dose 30 mg/kg, route oral; settings: in vivo; in short: as §2
[19] = AUC in Sprague-Dawley rat at 25 mg/kg, po QD measured on day 4; assay type: ADME, organism-based; settings: in vivo; in short: as §2
Rattus norvegicus [20] = test: Dose normalized AUC in Sprague-Dawley rat at 25 mg/kg, po QD measured on day 1; assay type: ADME, organism-based; settings: in vivo; in short: as §2
[21] = Cmax in Sprague-Dawley rat at 25 mg/kg, po QD measured on day 1; assay type: ADME, organism-based; design: dose 25 mg/kg, route oral; settings: in vivo; in short: as §2
Rattus norvegicus [22] = test: Dose normalized AUC in Sprague-Dawley rat at 25 mg/kg, po QD measured on day 4; assay type: ADME, organism-based; settings: in vivo; in short: as §2
[23] = AUC in Sprague-Dawley rat at 25 mg/kg, po QD measured on day 1; assay type: ADME, organism-based; settings: in vivo; in short: as §2
CYP1A2 [24] = test: Induction of CYP1A2 mRNA expression in Sprague-Dawley rat hepatic microsomes at 25 mg/kg, po QD for 4 days relative to control; assay type: ADME, organism-based, Liver; settings: read-out: FC
[25] = Cmax in Sprague-Dawley rat at 25 mg/kg, po QD measured on day 4; assay type: ADME, organism-based; design: dose 25 mg/kg, route oral; settings: in vivo; in short: as §2
CYP1A1 [26] = test: Induction of CYP1A1 mRNA expression in Sprague-Dawley rat hepatic microsomes at 25 mg/kg, po QD for 4 days relative to control; assay type: ADME, organism-based, Liver; settings: read-out: FC; in short: as §1
Rattus norvegicus [27] = test: Dose normalized AUC in Sprague-Dawley rat at 24 mg/kg, po QD measured on day 1; assay type: ADME, organism-based; settings: in vivo; in short: as §2
[28] = Blood clearance in CD rat at 1 mg/kg, iv; assay type: ADME, organism-based
In short: (§3)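 Male CD rats carried femoral vein (dosing) and jugular vein (sampling) cannulae and recovered at least 2 days. They received a 1 h iv infusion at 5 mL kg−1 h−1, target 1 mg/kg, at 0.2 mg/mL in DMSO/10% Kleptose in saline (≤5%:≥95%). pH was adjusted to 8.0 if needed and the solution filtered. Definitive studies used n = 3 in crossover; others used single animals.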

Rattus norvegicus [29] = test: Dose normalized AUC in Sprague-Dawley rat at 24 mg/kg, po QD measured on day 4; assay type: ADME, organism-based; settings: in vivo; in short: as §2
[30] = Cmax in Sprague-Dawley rat at 24 mg/kg, po QD measured on day 4; assay type: ADME, organism-based; design: dose 24 mg/kg, route oral; settings: in vivo; in short: as §2
[31] = Half life in CD rat at 1 mg/kg, iv; assay type: ADME, organism-based; settings: in vivo; in short: as §3
[32] = Cmax in Sprague-Dawley rat at 24 mg/kg, po QD measured on day 1; assay type: ADME, organism-based; design: dose 24 mg/kg, route oral; settings: in vivo; in short: as §2
CYP1A2 [33] = test: Induction of CYP1A2 mRNA expression in Sprague-Dawley rat hepatic microsomes at 24 mg/kg, po QD for 4 days relative to control; assay type: ADME, organism-based, Liver; settings: read-out: FC
[34] = Volume of distribution at steady state in CD rat at 1 mg/kg, iv; assay type: ADME, organism-based; settings: in vivo, read-out: Vdss
In short: (§4)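 Male CD rats cannulated in the femoral and jugular veins, n = 3, crossover design. Day 1: 1 h iv infusion at 1 mg/kg (0.2 mg/mL in ≤5% DMSO/≥95% 10% Kleptose in saline, 5 mL/kg/h). Day 2: oral gavage at 3 mg/kg (0.6 mg/mL in 1% methylcellulose, 5 mL/kg). Blood assayed by LC–MS/MS after acetonitrile precipitation.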

[35] = AUC in Sprague-Dawley rat at 24 mg/kg, po QD measured on day 4; assay type: ADME, organism-based; settings: in vivo; in short: as §2
[36] = AUC in Sprague-Dawley rat at 24 mg/kg, po QD measured on day 1; assay type: ADME, organism-based; settings: in vivo; in short: as §2
CYP1A1 [37] = test: Induction of CYP1A1 mRNA expression in Sprague-Dawley rat hepatic microsomes at 24 mg/kg, po QD for 4 days relative to control; assay type: ADME, organism-based, Liver; settings: read-out: FC; in short: as §1
[38] = Oral bioavailability in CD rat at 3 mg/kg; assay type: ADME, organism-based; settings: in vivo; in short: as §4

| Compound | logD [8] | pKa [10] | fold induction at 96 h (CYP1A2 [11]) | AUC/dose (Rattus norvegicus [12]) | AUC/dose (Rattus norvegicus [13]) | AUC [14] | fold induction at 96 h (CYP1A1 [15]) | AUC [16] | Cmax [17] | Cmax [18] | AUC/dose (Rattus norvegicus [27]) | AUC/dose (Rattus norvegicus [29]) | Cmax [30] | Cmax [32] | fold induction at 96 h (CYP1A2 [33]) | AUC [35] | AUC [36] | fold induction at 96 h (CYP1A1 [37]) | further results |
| --- | --- | --- | --- | --- | --- | --- | --- | --- | --- | --- | --- | --- | --- | --- | --- | --- | --- | --- | --- |
| Cc1c(-c2nnc(-c3ccc(OC(C)C)c(C#N)c3)s2)ccc2c1CCN(C(CO)CO)C2 | 2.33 | 7.2 | – | – | – | – | – | – | – | – | – | – | – | – | – | – | – | – | fold induction at 96 h (CYP1A1 [1]): 1.7; Cmax [2]: 1750 ng/mL; fold induction at 96 h (CYP1A2 [3]): 1; AUC/dose (Rattus norvegicus [4]): 89 kg·min/L; AUC/dose (Rattus norvegicus [5]): 61 kg·min/L; Cmax [6]: 2320 ng/mL; AUC [7]: 19100 ng·h/mL; AUC [9]: 27800 ng·h/mL |
| Cc1c(-c2noc(-c3ccc(OC(C)C)c(C#N)c3)n2)ccc2c1CCN(C[C@H](O)CO)CC2 | 2.36 | 8.4 | – | – | – | – | – | – | – | – | – | – | – | – | – | – | – | – | AUC [19]: 15600 ng·h/mL; AUC/dose (Rattus norvegicus [20]): 31 kg·min/L; Cmax [21]: 730 ng/mL; AUC/dose (Rattus norvegicus [22]): 38 kg·min/L; AUC [23]: 13200 ng·h/mL; fold induction at 96 h (CYP1A2 [24]): 2.2; Cmax [25]: 870 ng/mL; fold induction at 96 h (CYP1A1 [26]): 215 |
| Cc1c(-c2noc(-c3ccc(OC(C)C)c(C#N)c3)n2)ccc2c1CCN(C[C@H](O)CO)C2 | 2.7 | 7.7 | 10 | 9 kg·min/L | 9 kg·min/L | 4440 ng·h/mL | 64 | 3600 ng·h/mL | 770 ng/mL | 500 ng/mL | – | – | – | – | – | – | – | – | – |

Now from value to compound, other results behind:

| logD [8] | pKa [10] | fold induction at 96 h (CYP1A2 [11]) | AUC/dose (Rattus norvegicus [12]) | AUC/dose (Rattus norvegicus [13]) | AUC [14] | fold induction at 96 h (CYP1A1 [15]) | AUC [16] | Cmax [17] | Cmax [18] | AUC/dose (Rattus norvegicus [27]) | AUC/dose (Rattus norvegicus [29]) | Cmax [30] | Cmax [32] | fold induction at 96 h (CYP1A2 [33]) | AUC [35] | AUC [36] | fold induction at 96 h (CYP1A1 [37]) | Compound | further results |
| --- | --- | --- | --- | --- | --- | --- | --- | --- | --- | --- | --- | --- | --- | --- | --- | --- | --- | --- | --- |
| 2.76 | – | 1.5 | 9 kg·min/L | 16 kg·min/L | 4420 ng·h/mL | 1.4 | 7640 ng·h/mL | 440 ng/mL | 790 ng/mL | – | – | – | – | – | – | – | – | Cc1c(-c2noc(-c3ccc(OC(C)C)c(C#N)c3)n2)ccc2c1CCN(C(CO)CO)C2 | – |
| 2.63 | 8.1 | – | – | – | – | – | – | – | – | 38 kg·min/L | 55 kg·min/L | 1220 ng/mL | 1010 ng/mL | 2 | 21300 ng·h/mL | 15300 ng·h/mL | 100 | CC(C)Nc1ncc(-c2nc(-c3ccc4c(c3)CCN(C(CO)CO)CC4)no2)cc1C#N | clearance [28]: 22 mL/min/kg; half-life [31]: 8.1 h; Vd [34]: 10.9 L/kg; bioavailability [38]: 67% |
| 2.44 | 8.3 | – | – | – | – | – | – | – | – | 43 kg·min/L | 63 kg·min/L | 1350 ng/mL | 1140 ng/mL | 2 | 24900 ng·h/mL | 17000 ng·h/mL | 81 | Cc1c(-c2noc(-c3cnc(NC(C)C)c(C#N)c3)n2)ccc2c1CCN(C(CO)CO)CC2 | – |
